Experimental data taken from the EternaBench riboswitch data.

System: MS2 coat protein
Test: apparent Kd, MS2 coat protein; higher = weaker binding; RNA-MaP array; FMN 200 µM where present
How it was run: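 The apparent Kd is reported as the median of filtered per-cluster binding-curve fits. To get these curves, designs transcribed by stalled E. coli RNA polymerase on Illumina sequencing-chip clusters were titrated with SNAP-549-labelled MS2 coat protein from 0.7 or 1.5 nM, doubling to 3 µM. Titrations were run without and then with constant ligand in 100 mM Tris-HCl pH 7.5, 80 mM KCl, 4 mM MgCl2, BSA, DTT, yeast tRNA and Tween-20, and green signal was normalised to red-channel RNA signal and control-cluster median Fmax.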

[1] = designed as: ON switch for flavin mononucleotide, no ligand
[2] = ligand present: flavin mononucleotide, designed as: ON switch for flavin mononucleotide
[3] = designed as: OFF switch for flavin mononucleotide, no ligand
[4] = ligand present: flavin mononucleotide, designed as: OFF switch for flavin mononucleotide

Sequence	apparent Kd [1]	apparent Kd [2]	apparent Kd [3]	apparent Kd [4]
UUUUUAUUUAUAGGAUAUGGAAACAUGAGGAUCACCCAUGUAUGAUAAGAUAAAUUAUGAUAUGGCCAGAAGGAUAUUAUUUUU	31 nM	34.8 nM	–	–
CAGGAUAGAGGAUAUACAUAGAUACAGAUUCAUAUAAUCCUACAUGAGGAUCACCCAUGUAGAAGGCUAUCCUG	–	–	15 nM	46.4 nM
ACAGAGUGAAGACAGGAUAUUCGCGAUGGCACAUGAGGAUCACCCAUGUUUUGAGCACAUAAACAGAAGAAGGGUUAAAACUCAG	132 nM	13.8 nM	–	–
AUCCCGCGAGGAUAUACAUGAGGAUCACCCAUGUAGGUUCUGGAUGGGCGAAAUUUGUGUAGAAGGCGCACCAA	–	–	33.4 nM	26.1 nM
GGGUACAUCGGAGGAUAUCAUGUAAAUACAUGAGGAUCACCCAUGUCGAUGGAGACAUCGGUGAUUGAGAAGGCCGAUGUACCG	14.8 nM	90 nM	–	–
ACGUGACGGUUCGCGAGUGGACGGAGAAGGCAGACAUGAGGAUCACCCAUGUGAGCCUGCUAUUCUGAGGAUAUCCGUUCGCAC	–	–	25.7 nM	130 nM
GGGUACAUGAGGAUCACCCAUGUAACGUGGAUAAGCUAUAAUAGAAGGAUAAGAGGAGAUGAGGUAUAGGAUAUAUCAUGGGUG	–	–	42.6 nM	17.1 nM
GGUCUUCAAGUCAGGAUAUCGUCUGGUCGGUCUGGCGAGAAGGGACAUGAGGAUCACCCAUGUCGUCUCAUCAG	–	–	25.5 nM	40.2 nM
UUCCCAGCGGGAGGAUAUGGUGCCUUAUUGGUGCUAGAAGGUCCAACAUGAGGAUCACCCAUGUGGGAGUGGUCUAAUGACCUC	212 nM	144 nM	–	–
CUGCUCCGUGUAGGAUAUGCAUACUCCCAUUAUGCAGAAGGACAUGAGGAUCACCCAUGUAUGUUAUUAUCAUGUGUUGCGUGC	–	–	42.5 nM	185 nM
GCACGGCGUGUAGGAUAUGCAUAGCAUUGCUAUGCAGAAGGACAUGAGGAUCACCCAUGUAUGUAUUCCAUACAUUUCCCGUGC	–	–	6.42 nM	7.31 nM
AGUCGGCAUGAGAAGGGUUACAUGAGGAUCACCCAUGUGAUCAAAUCGUUAACAGGAUAUCAGGCGUCGGGCUUUACCCGGAGG	–	–	19.5 nM	125 nM
AUUAAUAAUCGAGGAUAUCACGUCGAAUAGACGUGAGAAGGCGAUCAUAACAUGAGGAUCACCCAUGUAUUACAUGAAGUUAAU	27.5 nM	23.9 nM	–	–
UGGCUACAUGAGGAUCACCCAUGUCAGGAUAUGCCGUUGGAUUGCCUUCGUCGUUCGGGUAGAAGGGACUGCGG	–	–	22.1 nM	21.5 nM
AAAGUGUAAGGAUAUGCUGCUCGUCACUUGCGUGAUGAGUAGCAGAAGGUACAUGAGGAUCACCCAUGUAAAGA	–	–	32.3 nM	40.6 nM
GCAUGCUCCGAGGAUAUCGAAGCUAAUUAUGCACGAGAAGGCGGAACAUGAGGAUCACCCAUGUGAUGCCUAAA	–	–	–	29.4 nM
UUUUUACUUGCAGGAUAUGGAGACAUGAGGAUCACCCAUGUAUGAGGAGCUAAAUUAUGCUGUGGCCAGAAGGGUAUUGUUCUU	66.6 nM	58.8 nM	–	–
AGGGUAUGAACAUGAGGAUCACCCAUGUACUAGGAAACAAAUGAGGAUAUCGAUAGCAAAGCUAUCGAGAAGGCAUGGGACCCU	224 nM	51.8 nM	–	–
GUAGCGUAUGUAGGAUAUCGGUCAGUUUCUGAUCGAGAAGGACAUGAGGAUCACCCAUGUAAAUUACCGACUUUGUCGGGCUGC	–	–	8.06 nM	12.4 nM
CUCGAGCCAAGGCUCGCGAGUACACAGGAUAUGGAAAGUCACAUGAGGAUCACCCAUGUCCAAAACCAGAAGGGUGAGACUAAG	425 nM	85.7 nM	–	–
GUUGUACGAGGAUAUACAUGAGGAUCACCCAUGUGUGUUGUGGGCGACGUACGUUUAUGUAGAAGGCGUGCGGC	–	–	63.6 nM	115 nM

Sequence	apparent Kd [1]	apparent Kd [2]	apparent Kd [3]	apparent Kd [4]
AAAAAGUGAGGAUAUGCACUGUCCUGUAGACACGAGCAGUUGUAGAAGGCACAUGAGGAUCACCCAUGUUUAAA	–	–	29.2 nM	25.9 nM
GUGCCUAUCUGAGGAUAUCAACGCACUUGAGCGUGAGAAGGCAGAGGUACAUGAGGAUCACCCAUGUCCUCCAUAAAAUAAAAG	–	–	6.65 nM	14.1 nM
GGAUUAAUAGUCCACAUGAGGAUCACCCAUGUAGUAUUUUGCAAGGAUAUGGUGGGACUUCGUGGCCAGAAGGUGUAAAGGAUC	128 nM	99.2 nM	–	–
GGAUCCAACACAGGAUAUGCUGGACUUUGUCCAGCAGAAGGGUGAAGAACAUGAGGAUCACCCAUGUGGAUCCAUAUAUUUAAU	483 nM	42.4 nM	–	–
CUCUUGUGAGGAUAUCAGGUGUGCUAGCGUACUGGUACAUCUGAGAAGGCACAUGAGGAUCACCCAUGUUUCUU	–	–	97.7 nM	72.3 nM
UUCAGGGAUCAAGGAUAUCUAUAAUCAUGCGGACAUGAGGAUCACCCAUGUUGAUUACCCAUGAGGGAGAAGGUGAACAUGAGG	40.1 nM	16.7 nM	–	–
CCUCUACAUGAGGAUCACCCAUGUGAGGAUAUGCGAGGCACGCCCGAUGGGCGCGCCGGUAGAAGGCAUGUGGU	–	–	23.6 nM	49.4 nM
GGAUCGAAUGUGAGGAUAUGCUGGUCCUUGGAUCAGCAGAAGGCACAUGAGGAUCACCCAUGUGACUAAGAUCC	–	–	32.7 nM	248 nM
GAUUUCGCAUGAGGAUAUGCUCCCGUUUCGGGAGCAGAAGGCAUGUCAUUAGACAUGAGGAUCACCCAUGUAGUUAAGAUUGAA	378 nM	15.7 nM	–	–
AAAUUAAGAAGAGGAUAUUGACAUGAGGAUCACCCAUGUAUUUGGGAGUGUUUACUGAAUUCUUACGAGAAGGCUUACGAACUU	–	–	–	190 nM
UUGUUGUGUGUAGGAUAUGCAUAUUAUUAUUAUGCAGAAGGACAUGAGGAUCACCCAUGUAUAUUAUUAUUAUAUAUUAUAUAU	–	–	31.1 nM	36.6 nM
AUUAUUUCAUGAGGAUAUGGCACCUUAUUGGUGCCAGAAGGCAUGUCUAUUGACAUGAGGAUCACCCAUGUAUUAAAUUAUAUA	621 nM	45.3 nM	–	–
UUGGACGUCGUAGGAUAUGUAGGAUAUUCCUACAUGAGGAUCACCCAUGUUGACAUAGAAGAAGGACAGAAGGACGAUGUCCAU	88.3 nM	4.86 nM	–	–
GUGUACAUAUCAGGAUAUCUAUUUCCUACAUGAGGAUCACCCAUGUAGAUGAUCACCCAUGUAAAGGAGAAGGGAUAUGUAUAC	384 nM	222 nM	–	–
AAUAAACAUGAGGAUCACCCAUGUAAAUGGGCGAUAGGAUAUGCGAAAAUAAAGAAAGAAGCAGAAGGAUCGAAGA	846 nM	509 nM	–	–
GGAUAGUGAGGAUAUCGAUGUUAGGAGGAUGAGGUAGGAUGCGAGAAGGCACAUGAGGAUCACCCAUGUAUGGU	–	–	48.8 nM	38.8 nM
AGCUACGUUUCGUAGCAGCUAGAAAAGGAUAUUCAAUUUUUCACAUGAGGAUCACCCAUGUAUGUGAAGAAGGCGCCUAGAAAG	50.4 nM	35.9 nM	–	–
CUAUCAAGCAAGGAUAUGCAAUUUAUUAUUUAUGCAGAAGGUGCAACAUGAGGAUCACCCAUGUUUCUGGGUUU	–	–	51.5 nM	91.5 nM
AGUUAUUCAGGAUAUGGUGUGUUAUACAUGAGGAUCACCCAUGUAGAUCCUGGUUAGGCCUCAGAAGGGAAUGUUA	–	–	190 nM	190 nM
AACUAAGAAUUAAUGGUGACUGACAGAAGGCAAUAGAAUGAGACCGACAUGAGGAUCACCCAUGUUGAGGAUAUGUCUUGCUAC	–	–	6.59 nM	7.2 nM
UUAAAUCAUGUAGGAUAUGCAUGGCGAAGCUACGCAGAAGGACAUGAGGAUCACCCAUGUUAAAGCUACCGAGUACGGUGGCAA	–	–	121 nM	193 nM
